Source: PubChem BioAssay (several laboratories)
Compounds with a hit are over-represented: about 7.1% of the library has one in this group of screens.
Lung fibro prol = antiproliferative effect on LL 47 fibroblasts – human, LL 47 cells, CellTiter-Glo luminescence, primary screen | 1.1% of 85,000 active | LL 47 human lung fibroblast viability, ATP luminescence; hits give low values | AID 719, 2007 | viability, % at 10 µM;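 active means viability at or below 50% in the single dose screen; inactive means viability above 50%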;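 further: compound exposure lasted 72 h before the ATP readout; 100% = median luminescence of untreated cell-only wells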
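Assay system: human lung fibroblast line LL 47, low passage. Input: 1,150 fibroblasts seeded per well. Times: overnight cell rest, 72 h compound treatment at 37 °C. Evaluation: % viability of median cell-only signal. Technique: luminescent ATP detection, CellTiter-Glo. Control set: cell-only wells, no compound.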
Cav3 T inh = Cav3.2 calcium influx blockers – cell-based, Fluo-4 calcium fluorescence, FDSS, MLSMR library, primary screen | Voltage-dependent T-type calcium channel subunit alpha-1H (Homo sapiens), O95180 | B-score at 10 µM | Cav3.2-expressing cells; hits give low values | AID 449739, 2010 | 4% of 100,000 active;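 active means single-dose well whose peak fluorescence ratio is a statistical outlier from its plate by either plate-standardised score or position-corrected B-score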
HUVEC inhibit = inhibitors of HUVEC proliferation, primary screen, cell-based, 384-well | 1.1% of 86,000 active | CellTiter-Glo luminescence, 72 h; hits give low values | viability, % at 10 µM (by protocol);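 active means viability at or below 30%; inactive means viability above 30%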;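 further: 100% = median luminescence of DMSO-only cell control wells on each plate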
HCT116 bCat-KO = primary screen for growth suppressors in beta-catenin knockout HCT116 cells (colon tumor, human); HCT116 beta-catenin knockout viability, CellTiter-Glo, 60 h; hits give low values; viability, % at 10 µM; 1.5% of 140,000 active;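 active means viability at or under a set limit, the compound median less 4 SD, cut at about 6% in these data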;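 further: 0% = Hyamine 1622 control at 20 µM and 100% = untreated cell control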
H69AR growth 86K = proliferation blockers of H69AR lung cancer cells, primary screen, cell-based, human, 86K library. AID 598, 2007. 6% of 85,000 active. viability, % at 10 µM. H69AR lung tumor viability, ATP luminescence, 72 h; hits give low values;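 active means viability at or below 40%; inactive means viability above 40%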;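 further: multidrug resistant small cell line overexpressing MRP-1 efflux transporter; 100% = mean luminescence of untreated control wells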
HCT116 PTEN-null = growth suppression of PTEN-null HCT116, primary screen, cell-based, CellTiter-Glo; viability, % at 10 µM; 1.2% of 140,000 active; HCT116 PTEN-null viability, 60 h; hits give low values; AID 827, 2007;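 active means viability at or below a set limit, 4 SD under the median of all tested compounds, cut at about 3.7% in these data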;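 further: PTEN knockout HCT116 line with beta catenin targeted HCT116 as companion control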
* marks the source's active call; other numbers are inactive results; x = no result shown.

SMILES | Lung fibro prol | Cav3 T inh | HUVEC inhibit | HCT116 bCat-KO | H69AR growth 86K | HCT116 PTEN-null
N#Cc1c(NC(=O)CSc2ncc(-c3ccccc3)n2CC2CCCO2)sc2c1CCCC2 (centres undefined) | 106.1 | -2.78 | 69.1 | 76.6 | 84.3 | 79.4
COc1ccc(CN(Cc2cccnc2)C(=S)NCCc2ccccc2)cc1OC | x | -0.501 | x | 86.7 | x | 92.2
O=C(OCC(=O)N1CCCC1)c1cccs1 | 107.0 | -0.0535 | 107.6 | 125.9 | 101.1 | 115.6
Cc1nc2c(-c3ccc(F)cc3)c(C)nn2c(C)c1CCC(=O)N1CCN(c2ccccc2)CC1 | 104.4 | -0.522 | 84.3 | 87.0 | 72.7 | 79.2
CN(C(=O)CSc1ncccc1C(=O)O)c1ccccc1 | 100.1 | -3.51* | 95.6 | 93.7 | 94.6 | 95.7
CCSc1nc(N2CCCCC2)c2c(c1C#N)CCCC2 | 96.2 | -0.0563 | 111.0 | 73.2 | 55.2 | 83.5
Cc1ccc(CCNC(=O)C2CCCN(C(=O)c3cc4sccc4n3C)C2)cc1 (centres undefined) | x | -4.82* | x | 95.6 | x | 89.2
O=C(N/N=C/c1ccc2c(c1)OCO2)c1cc(-c2ccccc2)nc2ccccc12 | x | x | x | 94.6 | x | 92.3
COc1ccc(-n2c(Cc3cccn3C)nnc2SCC(=O)Nc2cccc(C)c2C)cc1 | 102.3 | -4.03* | 97.1 | 86.7 | 84.2 | 97.1
O=C(Nc1ccc(Cl)cc1C(=O)NCc1cccnc1)c1ccco1 | 103.2 | -0.209 | 93.4 | 117.7 | 53.9 | 94.8
O=C(O)c1ccccc1C1=Nc2ccc(O)cc2Oc2cc(O)ccc21 | 101.4 | -9.2* | 108.2 | 107.7 | 104.7 | 104.6
NC(=O)c1c(NC(=O)CSc2nnc(-c3ccccc3)n2CC2CCCO2)sc2c1CCC2 (centres undefined) | 95.6 | 0.384 | 94.7 | 86.2 | 32.9* | 96.1
Cc1ccc(-n2c(C)nnc2SCC(=O)N2CCc3ccccc3C2)cc1 | x | x | x | 85.0 | x | 82.5
COc1cccc(CNCCc2c[nH]c3ccccc23)c1OCc1ccccc1 | x | x | x | 5.1* | x | 7.8
CC(C)c1ccc(S(=O)(=O)/N=C2/C=C(Sc3ncn[nH]3)C(=O)c3ccccc32)cc1 | x | x | x | 2.1* | x | 11.1
Cc1csc(NC(=O)c2cc(-c3ccccc3)nc3ccccc23)n1 | x | x | x | 40.0 | x | 35.2
COc1cccc(C2C=C(c3ccc(Br)s3)Nc3ncnn32)c1OC (centres undefined) | 93.2 | -0.648 | 110.4 | 81.5 | 42.6 | 92.7
COc1cccc(-n2c(SCC(=O)N3c4ccccc4CC3C)nnc2-c2ccco2)c1 (centres undefined) | x | -3.72* | x | 95.2 | x | 83.2
O=C(NCCSCc1ccc(Cl)cc1Cl)c1ccc(CN2CCOCC2)cc1 | x | -4.32* | x | 21.5 | x | 37.7
O=C(c1c(F)c(F)c(F)c(F)c1F)N1CCN(c2cccc(C(F)(F)F)c2)CC1 | 67.1 | x | 35.9 | 13.0 | 28.9* | 18.1
Cc1ccc(C(=C2C3C=CC2C2C(=O)NC(=O)C32)c2ccc(C)cc2)cc1 (centres undefined) | 96.8 | 0.104 | 96.6 | 88.1 | 82.8 | 88.6
CC1CN(S(=O)(=O)c2cccc(C(=O)OC/C(O)=C(\C#N)c3nc4ccccc4[nH]3)c2)CC(C)O1 (centres undefined) | x | x | x | 28.8 | x | 46.8
Cc1ccccc1NC(=O)c1cc(S(=O)(=O)c2ccccc2)ccc1Cl | x | -1.83 | x | 85.2 | x | 87.7
COc1cccc(C(=O)NN/C(C)=C/C(=O)C(F)(F)C(F)(F)C(F)(F)F)c1 | x | x | x | 62.3 | x | 64.0
CCOC(=O)N/N=C\C=C\c1ccc2c(c1)OCO2 | x | x | x | 103.7 | x | 107.0
SMILES | Lung fibro prol | Cav3 T inh | HUVEC inhibit | HCT116 bCat-KO | H69AR growth 86K | HCT116 PTEN-null
O=[N+]([O-])c1cccc(N/N=C/c2cccc3ccccc23)c1 | x | x | x | 72.5 | x | 66.9
CSc1cccc(NC(=O)CN(c2cccc(C)c2)S(C)(=O)=O)c1 | 100.5 | -4.29* | 98.0 | 82.1 | 89.1 | 82.6
Cc1ccc(S(=O)(=O)Nc2cc(C(F)(F)F)ccc2N2CCOCC2)c(C)c1 | x | x | x | 82.6 | x | 86.7
CSc1cccc(NC(=O)CN(c2ccc(C)cc2C)S(C)(=O)=O)c1 | 90.4 | -7.93* | 81.8 | 90.7 | 88.9 | 85.2
CCc1ccc2[nH]c(=O)c(C(c3nnnn3CC3CCCO3)N3CCCc4ccccc43)cc2c1 (centres undefined) | 95.4 | -1.05 | 89.2 | 87.2 | 20.2* | 84.4
Cc1ccc(C)c(NC(=O)CSc2nc3ccc(N4C(=O)c5ccccc5C4=O)cc3s2)c1 | x | x | x | 97.5 | x | 82.8
Cc1cc(NCCCN)nc(-c2ccccc2O)n1 | 99.8 | 0.415 | 98.3 | 60.9 | 21.4* | 63.7
